Measured values gathered from unrelated publications.
Lines come from different studies, so protocols differ.
Target: Platelet-derived growth factor receptor beta (PDGFRB, Homo sapiens, UniProt P09619)

For `O=[N+]([O-])c1cccc2[nH]c(CNc3nc(N4CCOCC4)nc4c3ncn4-c3ccsc3)nc12`, the binding vs control was 8.2% (binding, competition with immobilised ligand; 10 µM).
With `CCN(CC)CCNC(=O)c1c(C)[nH]c(/C=C2\C(=O)Nc3ccc(F)cc32)c1C` the remaining signal was 17.6% (cell-free assay; 0.5 µM).
`CCCS(=O)(=O)Nc1ccc(F)c(C(=O)c2c[nH]c3ncc(-c4ccc(Cl)cc4)cc23)c1F` has an inhibition of under 20% (enzyme activity, inhibitor; 1 µM).
For `Oc1ccc(-c2nc(-c3ccncc3)c(-c3ccc(F)cc3)[nH]2)cc1`, the remaining signal was 104% (cell-free assay; 0.5 µM).
For `O=C(Nc1cccnn1)N1CCC(=Cc2cccc(Oc3ccc(C(F)(F)F)cn3)c2)CC1`, the remaining binding was 97% (cell-free assay, competition with immobilised ligand; 1 µM).
The remaining signal of `COc1cc2c(cc1OC)-c1[nH]nc(Nc3cccc(F)c3)c1C2` is reported as 45.3% (cell-free assay; 0.5 µM).
`NS(=O)(=O)c1cc(NC(=O)Cc2ccccc2)ccc1Oc1cccc(Cl)c1` gave a remaining binding of 76% (cell-free assay, competition with immobilised ligand; 1 µM).
`Cc1ccc(NC(=O)c2ccc(CN3CCN(C)CC3)cc2)cc1Nc1nccc(-c2cccnc2)n1` has an activity vs control of 39.1% (enzyme activity, inhibitor; 0.5 µM).
`O=C(CSc1nc2nccnc2c(=O)n1CCc1ccccc1)Nc1nccs1` has an inhibition of 2% (enzyme activity, inhibitor; 10 µM).
For `Cn1nc(C(F)(F)F)cc1-c1cnc(N2CCc3cc(S(=O)(=O)Nc4c(F)cc(Cl)cc4F)cc(N4CCCC4=O)c32)nc1`, the remaining binding was 90% (cell-free assay, competition with immobilised ligand; 1 µM).
With `Cc1ccc(C(=O)NCc2ccsc2)cc1C#Cc1cn(C(C)C)c2ncnc(N)c12` the activity vs control was 20% (enzyme activity, inhibitor; 1 µM).
`Cc1ccc(NC(=O)c2ccc(C)c(C(F)(F)F)c2)cc1C#Cc1nn(C2CCC(O)CC2)c2ncnc(N)c12` (centres unmarked) has a remaining signal of 87% (cell-free assay; 10 µM).
With `CCN(CC)c1ccc(C2=NNC(=O)CC2C)cc1[N+](=O)[O-]` (centres unmarked) the remaining activity was 6% (enzyme activity, inhibitor; 10 µM).
`CNC(=O)c1cc(Oc2ccc(NC(=O)Nc3ccc(Cl)c(C(F)(F)F)c3)cc2)ccn1` has a remaining signal of 12% (cell-free assay; 0.5 µM).
With `CC(C)(C)c1nc2c(s1)c1nc(N)ncc1c1ccc(NS(=O)(=O)c3c(F)cccc3F)c(F)c12` the remaining activity was 105% (enzyme activity, inhibitor, radiometric; 1 µM).
With `C=CC(=O)Nc1cc(Nc2nccc(Nc3cc(Cl)c(F)cc3C(C)(C)O)n2)c(OC)cc1N1CC[C@@H](N(C)C)C1` the inhibition was -2% (enzyme activity, inhibitor; 1 µM).
`Cc1ccc(Nc2nccc(N(C)c3ccc4c(C)n(C)nc4c3)n2)cc1S(N)(=O)=O` has an inhibition of 64% (enzyme activity, inhibitor; 0.3 µM).
The remaining activity of `CCCOc1ccc(OC)c(F)c1C(=O)c1ccc(C(=O)N[C@@H]2CNC[C@H]2NC(=O)c2ccc3[nH]ncc3c2)cc1` is reported as 74% (enzyme activity, inhibitor; 10 µM).
For `N#CCCc1ccc2c(c1)-c1[nH]c3ccc([N+](=O)[O-])cc3c1CC(=O)N2`, the remaining signal was 83.9% (cell-free assay; 0.5 µM).
`Cn1nc(C(=O)NCc2ccc(C(=O)O)cc2)cc1-c1ccc2[nH]ccc2c1` gave a remaining binding of 96% (cell-free assay, competition with immobilised ligand; 0.1 µM).
For `Cc1[nH]c(/C=C2\C(=O)Nc3ccc(F)cc32)c(C)c1C(=O)N[C@H]1CCN(C(=O)N(C)C)C1`, the remaining activity was 97% (enzyme activity, inhibitor; 0.1 µM).
For `CN(C)c1ncnc(-c2ccc3nc(Nc4cc(CN5CCN(C(=O)CC(F)(F)F)CC5)ccn4)[nH]c3c2)c1Cl`, the remaining binding was 100% (cell-free assay, competition with immobilised ligand; 1 µM).
`Oc1cccc(-c2nc(N3CCOCC3)c3oc4ncccc4c3n2)c1` gave a remaining signal of 99.2% (cell-free assay; 0.5 µM).
With `Cc1noc([C@H]2C[C@@H](c3ccc(C(F)(F)F)cc3)CN(C(=O)N3CCS(=O)(=O)C3)C2)n1` the remaining binding was 100% (cell-free assay, competition with immobilised ligand; 1 µM).
The inhibition of `COc1cc2ncnc(Nc3ccc(Oc4ccccc4)cc3C)c2cc1OC` is reported as 2% (enzyme activity, inhibitor; 1 µM).
With `CCCOc1ccc([C@@H]2[C@@H](C(=O)O)[C@H](c3ccc4c(c3)OCO4)CN2CC(=O)Nc2c(CC)cccc2CC)cc1` the remaining binding was 100% (cell-free assay, competition with immobilised ligand; 1 µM).
`Nc1ncnc2occ(-c3ccc(NC(=O)Nc4cc(C(F)(F)F)ccc4F)cc3)c12` gave a remaining activity of 0% (enzyme activity, inhibitor; 20 µM).
`Cn1cc(Cl)c2c(Oc3c(F)cc(Nc4cc(Cl)nc(N)n4)cc3F)ccnc21` gave a remaining binding of 96% (cell-free assay, competition with immobilised ligand; 0.1 µM).
`Cc1sc(C(=O)NC2COC2)cc1-n1cc(NC(=O)Nc2c(F)cccc2Cl)cn1` has a remaining activity of 97.9% (enzyme activity, inhibitor; 10 µM).
